Where two headings read alike, the source gives them in different places.
Legend:
[1] = DPPH radical scavenging antioxidant assay; conditions: for Antioxidant activity % Inhibition ± SD: DPPH 300 μM, 37 °C, 30 minutes; for Antioxidant activity EC50: concentration required to scavenge 50% of DPPH; for Antioxidant activity (in words): DPPH
How it was run: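 Test sample mixed with ethanolic DPPH radical solution (300 μM before mixing), incubated at 37 °C for 30 min, and absorbance read at 515 nm. Percent radical inhibition was calculated against a DMSO negative control, with ascorbic acid as the standard. EC50 is the sample concentration (μg ml−1) needed to scavenge 50% of DPPH.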

[2] = molecular target: urease (Canavalia ensiformis, UniProt P07374); assay: In vitro urease inhibition assay; format: biochemical
Chain of urease (P07374 whole entry, looked up): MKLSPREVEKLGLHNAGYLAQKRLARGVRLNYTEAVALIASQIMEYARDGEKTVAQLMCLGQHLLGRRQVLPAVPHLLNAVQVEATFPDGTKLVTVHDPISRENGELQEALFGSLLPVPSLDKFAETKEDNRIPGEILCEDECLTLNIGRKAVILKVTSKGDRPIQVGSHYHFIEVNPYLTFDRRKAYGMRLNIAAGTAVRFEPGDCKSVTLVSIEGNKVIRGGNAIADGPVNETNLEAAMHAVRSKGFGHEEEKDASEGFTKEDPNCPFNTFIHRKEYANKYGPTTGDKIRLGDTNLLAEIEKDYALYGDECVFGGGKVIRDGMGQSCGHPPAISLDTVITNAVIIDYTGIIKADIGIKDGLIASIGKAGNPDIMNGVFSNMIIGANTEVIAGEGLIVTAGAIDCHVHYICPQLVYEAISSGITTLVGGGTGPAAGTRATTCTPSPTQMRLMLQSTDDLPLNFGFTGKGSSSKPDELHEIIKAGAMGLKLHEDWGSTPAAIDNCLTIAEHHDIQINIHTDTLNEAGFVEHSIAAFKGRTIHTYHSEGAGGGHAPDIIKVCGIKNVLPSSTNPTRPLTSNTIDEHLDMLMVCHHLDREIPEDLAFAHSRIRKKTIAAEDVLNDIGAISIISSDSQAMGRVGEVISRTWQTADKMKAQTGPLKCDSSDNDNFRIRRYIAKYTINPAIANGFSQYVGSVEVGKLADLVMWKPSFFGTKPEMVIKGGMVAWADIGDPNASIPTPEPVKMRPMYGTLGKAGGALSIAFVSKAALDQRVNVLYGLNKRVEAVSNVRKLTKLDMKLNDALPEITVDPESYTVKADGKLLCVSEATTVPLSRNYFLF

Compound	Antioxidant activity % Inhibition ± SD [1] [%]	Antioxidant activity EC50 [1] [µg/mL]	IC50 [2] [µM]	Antioxidant activity (in words) [1]	IC50 ([2]; read-out: Urease inhibition IC50 ± SD, indophenol method, 15 min at 30 °C, pH 8.2, triplicate) [µM]
O=C1O[C@H]([C@@H](O)CO)C(O)=C1O [Ascorbic acid, reference compound]	80	8.3			
COc1ccc(Br)c(-c2nc3cc4ccccc4cc3[nH]2)c1O [Compound 11, 3-Bromo-6-methoxy-2-(1H-naphtho[2,3-d]imidazol-2-yl)phenol]	71.1 ± 0.01	37.5	42.4 ± 0.65	excellent antioxidant activity	
Oc1ccc(Cl)cc1-c1nc2cc3ccccc3cc2[nH]1 [Compound 4, 4-Chloro-2-(1H-naphtho[2,3-d]imidazol-2yl)phenol]	29 ± 0.01		34.2 ± 0.72		
Brc1cccc(-c2nc3cc4ccccc4cc3[nH]2)c1 [Compound 15, 2-(3-Bromophenyl)-1H-naphtho[2,3-d]imidazole]	69.3 ± 0.01	75		excellent antioxidant activity	
c1csc(-c2nc3cc4ccccc4cc3[nH]2)c1 [Compound 8, 2-(Thiophen-2-yl)-1H-naphtho[2,3-d]imidazole]	32 ± 0.01		86.4 ± 0.78		
Fc1cc(Br)ccc1-c1nc2cc3ccccc3cc2[nH]1 [Compound 14, 2-(4-Bromo-2-fluorophenyl)-1H-naphtho[2,3-d]imidazole]	23 ± 0.01				
COc1cc(-c2nc3cc4ccccc4cc3[nH]2)c(OC)cc1Br [Compound 13, 2-(4-Bromo-2,5-dimethoxyphenyl)-1H-naphtho[2,3-d]imidazole]	57.7 ± 0.01	100			
CCOc1cc(-c2nc3cc4ccccc4cc3[nH]2)ccc1OC [Compound 7, 2-(3-Ethoxy-4-methoxyphenyl)-1H-naphtho[2,3-d]imidazole]	57.8 ± 0.01	100			
COc1cc(-c2nc3cc4ccccc4cc3[nH]2)ccc1OC(C)=O [Compound 3, 2-Methoxy-4-(1H-naphtho[2,3-d]imidazol-2-yl)phenyl acetate]	67.4 ± 0.01	75	56.3 ± 0.78	excellent antioxidant activity	
COc1cc(-c2nc3cc4ccccc4cc3[nH]2)cc(OC)c1O [Compound 5, 2,6-Dimethoxy-4-(1H-naphtho[2,3-d]imidazol-2-yl)phenol]	12 ± 0.01				
c1ccc(-c2nc3cc4ccccc4cc3[nH]2)cc1 [Compound 12, 2-Phenyl-1H-naphtho[2,3-d]imidazole]	43 ± 0.01				
c1ccc2cc3[nH]c(-c4c[nH]c5ccccc45)nc3cc2c1 [Compound 1, 2-(1H-Indol-3-yl)-1H-naphtho[2,3-d]imidazole]	71.1 ± 0.01	37.5	92.3 ± 0.2	excellent antioxidant activity	
COc1ccc(-c2nc3cc4ccccc4cc3[nH]2)cc1OC [Compound 9, 2-(3,4-Dimethoxyphenyl)-1H-naphtho[2,3-d]imidazole]	57.8 ± 0.02	100	67.14 ± 0.67		
CC(=O)NO [Acetohydroxamic acid, reference compound]					37
COc1ccc(-c2nc3cc4ccccc4cc3[nH]2)cc1O [Compound 6, 2-Methoxy-5-(1H-naphtho[2,3-d]imidazol-2-yl) phenol]	71 ± 0.01	37.5		excellent antioxidant activity	
Oc1ccc(-c2nc3cc4ccccc4cc3[nH]2)c(O)c1O [Compound 10, 4-(1H-Naphtho[2,3-d]imidazol-2-yl)benzene-1,2,3-triol]	57.9 ± 0.02	100			
CCOc1ccc(-c2nc3cc4ccccc4cc3[nH]2)cc1OC [Compound 2, 2-(4-Ethoxy-3-methoxyphenyl)-1H-naphtho[2,3-d]imidazole]	43 ± 0.01		73.5 ± 0.65		

From PMC10759213 (RSC Advances, 2024)
